Rows were chosen to be rich in hits. Some 0.94% of all compounds tested hit in one or more screens of this group.
GC-A act = GC-A stimulated cGMP production enhancers – HEK293 GC-A cells, cGMP TR-FRET, EC30 ANP, primary screen. AID 1671463, 2021. Atrial natriuretic peptide receptor 1 (Homo sapiens), P16066. activation, % at 10 µM. actives 0.14% (n = 370,000). 0% at EC30 ANP, 100% saturating ANP; in the data active means activation above about 40%
Target sequence (P16066 whole entry, looked up): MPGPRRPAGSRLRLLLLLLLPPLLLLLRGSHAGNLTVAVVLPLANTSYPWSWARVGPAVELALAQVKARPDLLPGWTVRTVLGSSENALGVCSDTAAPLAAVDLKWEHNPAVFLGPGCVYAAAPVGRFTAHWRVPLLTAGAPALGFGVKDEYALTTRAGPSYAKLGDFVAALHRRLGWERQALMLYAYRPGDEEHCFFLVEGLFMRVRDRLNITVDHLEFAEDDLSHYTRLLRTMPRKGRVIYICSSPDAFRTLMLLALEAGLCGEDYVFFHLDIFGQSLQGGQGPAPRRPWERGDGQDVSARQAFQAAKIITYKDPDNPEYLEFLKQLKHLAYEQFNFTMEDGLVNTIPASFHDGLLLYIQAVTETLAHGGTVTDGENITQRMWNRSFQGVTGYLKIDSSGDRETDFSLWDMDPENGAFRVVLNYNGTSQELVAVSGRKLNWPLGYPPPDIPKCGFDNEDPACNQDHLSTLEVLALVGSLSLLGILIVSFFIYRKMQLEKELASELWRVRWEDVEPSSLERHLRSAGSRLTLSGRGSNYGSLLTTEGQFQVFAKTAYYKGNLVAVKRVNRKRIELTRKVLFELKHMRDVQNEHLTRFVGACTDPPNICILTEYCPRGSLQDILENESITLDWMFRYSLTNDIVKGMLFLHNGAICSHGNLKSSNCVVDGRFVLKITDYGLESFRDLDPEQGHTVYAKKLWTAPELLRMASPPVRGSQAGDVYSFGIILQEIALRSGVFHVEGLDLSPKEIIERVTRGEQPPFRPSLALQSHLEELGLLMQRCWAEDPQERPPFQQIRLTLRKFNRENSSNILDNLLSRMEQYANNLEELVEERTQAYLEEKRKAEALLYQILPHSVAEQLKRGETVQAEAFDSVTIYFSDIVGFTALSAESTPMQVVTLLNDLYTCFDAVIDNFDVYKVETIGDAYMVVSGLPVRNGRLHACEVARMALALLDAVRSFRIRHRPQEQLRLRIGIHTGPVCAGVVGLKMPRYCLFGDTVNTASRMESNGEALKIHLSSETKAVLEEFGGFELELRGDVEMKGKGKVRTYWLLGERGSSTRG
Arrestin-AP2 inh = inhibitors of beta-arrestin/AP2 binding, primary screen, biochemical, GPCR trafficking, flow cytometry. inhibition, % at 10 µM. FITC-arrestin peptide / GST-AP2 beads; AP2 beta2 appendage carries R879A mutation. beta-arrestin 1 C-terminal peptide binding to AP2 beta2-adaptin appendage (human). actives 0.31% (n = 340,000);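 active means inhibition above a set limit, near 3 SD of compounds lacking own fluorescence, cut at about 54% in these data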;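 further: plate controls were DMSO wells for no effect and 5 µM unlabelled arrestin peptide for full effect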
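System: GST-AP2 R879A glutathione beads; medium: PBS, Tween 20 0.05%, BSA 0.1%; reagent: fluorescein-tagged arrestin peptide at 50 nM final; schedule: pre-incubation 12 min, peptide binding 1 h, room temperature; detection: flow cytometry, FL1 (488/535 nm); read-out: inhibition as reduced fluorescein signal on beads, percent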
NPR2 activator = human GC-B receptor activators, primary screen, HEK293 GC-B cells, cGMP TR-FRET, EC30 CNP; Atrial natriuretic peptide receptor 2 (Homo sapiens), P20594; 0% at EC30 CNP, 100% saturating CNP; activation, % at 10 µM; actives 0.11% (n = 370,000); AID 1920062, 2024;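 active means activation at 10 µM reaching about 35% in either raw or pattern-adjusted values, limit read from the data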
GalR3 antagonist = GalR3 antagonists in HEK293 cells, primary screen, cell-based, fluorescence readout | actives 0.44% (n = 360,000) | inhibition, % at 3 µM | AID 651719, 2012 | HEK293 GalR3-CNG cAMP membrane potential fluorescence; galR3 body fused to GalR1 C-terminus;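 active means inhibition above the screen-wide average plus 3 SD, cut at about 13% in these data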;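 further: forskolin and galanin both at EC90 stimulate the cells; cAMP rise reported by CNG channel membrane potential dye signal; 0% = forskolin plus galanin with DMSO and 100% = forskolin alone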
GalR3 antag conf = GalR3 antagonist hit confirmation, cell-based, fluorescence, triplicate. actives 59% (n = 1,600). inhibition, % at 3 µM. AID 652245, 2013. HEK293 GalR3 CNG cAMP biosensor, membrane potential fluorescence; galR3 fused to GalR1 carboxy tail; challenged with forskolin and galanin at EC90. shares compounds with GalR3 antagonist;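 active means inhibition above the primary screen's cutoff, the mean inhibition of all screened compounds plus 3 SD, cut at about 13% in these data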;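 further: 0% = forskolin plus galanin and 100% = forskolin alone with DMSO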
HEK-CNG parental = nonspecific cAMP agonists in parental HEK-CNG cells, counter-screen for GalR3 antagonist project, cell-based, fluorescence, high throughput | shares compounds with GalR3 antagonist | HEK293-CNG parental cells, cAMP membrane potential fluorescence; normalised: DMSO wells 0%, forskolin wells 100% | activation, % at 3 µM | actives 10% (n = 1,600) | AID 652268, 2013; in the data active means activation above about 1.3%
An asterisk follows results filed as active; · = no result given.

SMILES	GC-A act	Arrestin-AP2 inh	NPR2 activator	GalR3 antagonist	GalR3 antag conf	HEK-CNG parental
N#Cc1ccccc1S(=O)(=O)N1CCN(c2nc(-c3cccs3)nc3ccccc23)CC1	-4	·	-11	·	·	·
C=CCN(CC=C)C(=O)COC(=O)c1ccc(Sc2ncn[nH]2)c([N+](=O)[O-])c1	0	2	4	13*	5	0
C[n+]1ccccc1/C=C1\Sc2ccccc2N1CCO	-7	18	-10	-9	·	·
O=C(NN1C(=O)/C(=C/c2cccs2)SC1=S)c1ccncc1	2	8	-4	1	·	·
C[C@@H]1Cn2cnc(C(=O)N3CCN(C(=O)OC(C)(C)C)CC3)c2C(=O)N1	-1	·	3	-4	·	·
COc1cc(/C=C2\SC(c3ccc(C)cc3)=NC2=O)ccc1O	·	32	·	17*	5	0
COc1ccc(C(=O)Nc2ccc(S(=O)(=O)N3CCc4ccccc43)cc2)cc1	-10	13	-6	30*	86*	-2
O=S(=O)(c1ccccc1)c1ncc(C(F)(F)F)cc1O	2	-3	5	4	·	·
O=C(NC(=S)NC(=O)c1ccccc1F)c1ccccc1F	-6	17	-1	18*	5	0
COc1ccc(NC(=O)CSc2cccc3cccnc23)c(OC)c1	-5	7	-9	-3	·	·
COc1ccc(-c2nc3cc(NC(=O)Cc4ccc(OC)c(OC)c4)ccc3o2)cc1	9	10	7	38*	11	0
N=C1/C(=C\c2ccc(-c3cc(Cl)cc(Cl)c3)o2)C(=O)N=C2SC=C(c3ccccc3)N12	-2	2	1	13*	5	0
CCCCCCCCCC[n+]1cccc2c3ccccc3ccc21	-2	-32	-5	50*	51*	8.2*
Cn1c(CN2CCCCC2)nc2cc(NC(=O)c3cccc(Br)c3)ccc21	10	22	6	18*	38*	0
Cn1c(N)c(C(=O)COC(=O)CC(NC(=O)c2ccccc2Cl)c2ccccc2)c(=O)n(C)c1=O (centres undefined)	1	-18	-2	14*	-4	0
CSc1nnc2c(n1)C[C@H](c1ccccc1)[C@@H](C)[C@@H](C(=O)N1CCCC1)C2	0	·	6	·	·	·
C/C(=N\O)c1ccco1	2	0	1	·	3	0
Cc1ccc([C@H]2C[C@]34CN(Cc5ccccc5)S(=O)(=O)[C@H]3C[C@H]2O4)cc1	5	·	1	-2	·	·
Cc1ccc(Cl)cc1N(CC(=O)NCc1ccc2c(c1)OCO2)S(C)(=O)=O	0	27	0	-3	·	·
Cn1c(=O)[nH]c2c(Cl)nccc21	3	4	6	16*	7	0
O=C(N[C@@H](Cc1cccnc1)C(=O)N1CCC[C@H]1C(=O)NCc1ccccc1)c1ccc(Cl)c(Cl)c1	-8	·	-9	-6	·	·
COc1ccc(-c2c(C(=O)c3ccc(Br)cc3)[nH]c(N)c2C(=O)NCCc2c[nH]c3ccccc23)cc1OC	-7	·	-7	-2	·	·
CCc1cc(=O)n2[nH]c(C)c(-c3ccc(OC)cc3)c2n1	11	11	14	-3	·	·
O=C(NC1CCN(Cc2ccccc2)CC1)c1cccc(S(=O)(=O)Nc2ccc(F)cc2)c1	-2	-8	-9	17*	54*	0
N=C1C(c2nc3ccccc3s2)=C(O)CN1C1CCC(O)CC1 (centres undefined)	36	·	-8	3	·	·
SMILES	GC-A act	Arrestin-AP2 inh	NPR2 activator	GalR3 antagonist	GalR3 antag conf	HEK-CNG parental
O=C(O)c1ccccc1C(=O)c1ccc(F)c(F)c1	1	3	4	17*	2	0
CN(C)c1ccc(C=c2c3ccccc3n3c2cc(-c2ccccc2)[n+]3C)cc1	-26	3	-15	9	·	·
O=C(CSc1nc2[nH]ncc2c(=O)n1-c1ccccc1)c1ccc2c(c1)OCCO2	3	0	7	-2	·	·
O=C(CN(CCc1ccccc1)S(=O)(=O)c1ccc(Cl)cc1)N/N=C/c1ccc2c(c1)OCO2	-2	-1	-1	13*	-2	1.9*
CC1Oc2ccccc2C=C1/C=N/Nc1ccc(C(=O)O)cc1 (centres undefined)	2	30	2	14*	14*	0
COc1ccc(CCNc2nc3ccccc3n3cnnc23)cc1OC	8	-1	14	0	·	·
CCn1c(O)c(/C=N/N=C2CCCCC2)c2cc(C3=NNC(=O)CC3)ccc21	8	5	0	25*	6	0
COC(=O)c1ccc(NC(=O)c2ccc(CN3CCOCC3)cc2)cc1	1	5	-2	92*	4	0
CCOC(=O)C1CSCCS(=O)(=O)N1Cc1ccc(C)cc1 (centres undefined)	2	·	6	-5	·	·
O=Cc1cn(CC(=O)N2CCCCCC2)c2ccccc12	-5	3	0	19*	6	0
COC(=O)c1cccc(NC(=O)Nc2ccc(Cl)cc2Cl)c1	0	16	-4	-5	·	·
CCOc1cccc(C2C(C(=O)c3ccco3)=C(O)C(=O)N2c2nnc(C)s2)c1 (centres undefined)	4	-2	1	22*	2	0
CCN(CC)C(=O)CC[C@H]1CC[C@]2(CCCN(Cc3nccs3)C2)O1	-1	·	-4	·	·	·
COc1ccc(OCC(=O)Nc2ccc3oc(-c4ccncc4)nc3c2)cc1	-15	-2	-12	-1	·	·
CCOc1ccc(S(=O)(=O)N(CC)CC)cc1N	0	37	-4	2	·	·
N#Cc1ccc2nc(-c3ccc(CN4CCC5(CC4)CNc4ccccc45)cc3)c(-c3ccccc3)nc2c1	1	·	8	-7	·	·
Cc1ccsc1/C=c1\sc2ncnn2c1=O	18	12	1	-5	·	·
C=CCOc1c(Br)cc(/C=N/NC(N)=O)cc1OC	-9	1	-7	13*	7	0
CC(Oc1ccc(Cl)cc1)C(=O)N(C)CC(=O)Nc1ccc(N2CCOCC2)cc1 (centres undefined)	-2	0	1	-2	·	·
C=CC[n+]1c(/C=C2\C=Cc3cc(C)ccc3N2CC)ccc2ccccc21	-27	-45	-2	45*	64*	6.1*

From PubChem BioAssay
